Data: ChEMBL document CHEMBL1141085, “Imidazole-4,5-dicarboxamide derivatives with antiproliferative activity against HL-60 cells” (J Med Chem, 2005)

Legend:
HL-60 [1] = test: Mean in vitro concentration to inhibit the metabolic activity of HL-60 cells after 4 days of incubation; n=3; format: functional, cell-based; settings: Homo sapiens, HL-60, 96 h
In short: (§1)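 Human HL-60 promyelocytic leukemia cells in RPMI 1640 with 8.25% FCS, 37 °C, 5% CO2. Seeded in triplicate at 12.5×10^4 (2-day) or 3.75×10^4 (4-day) cells/0.5 mL. Drug in DMSO (0.2% final), serial dilutions.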

HL-60 [2] = test: Mean in vitro concentration to inhibit the metabolic activity of HL-60 cells after 2 days of incubation; n=3; format: functional, cell-based; settings: Homo sapiens, HL-60, 48 h; in short: as §1

| IC50 (HL-60 [1]) [µM] | IC50 (HL-60 [2]) [µM] | SMILES |
| --- | --- | --- |
| > 62.5 | > 62.5 | COC(=O)[C@@H](C)NC(=O)c1[nH]cnc1C(=O)Nc1ccc(Cl)c(Cl)c1 |
| 3.5 | 6.3 | Cc1ccc(NC(=O)c2nc[nH]c2C(=O)N[C@H](C)C(=O)OC(C)(C)C)cc1 |
| 2.9 | 7 | O=C(NCc1ccc(-c2ccccc2)cc1)c1nc[nH]c1C(=O)Nc1ccc(Cl)c(Cl)c1 |
| 7.2 | 14.7 | CC(C)CNC(=O)c1[nH]cnc1C(=O)Nc1ccc(Cl)c(Cl)c1 |
| 8.8 | 16.2 | O=C(Nc1ccc(Cl)c(Cl)c1)c1nc[nH]c1C(=O)NCc1ccc(Cl)cc1 |
| 10.8 | 17.3 | COC(=O)[C@H](NC(=O)c1[nH]cnc1C(=O)Nc1ccc(Cl)c(Cl)c1)c1ccccc1 |
| 5.9 | 9.2 | C[C@H](NC(=O)c1[nH]cnc1C(=O)Nc1ccc(Cl)c(Cl)c1)c1ccccc1 |
| 4.9 | 8.5 | COC(=O)[C@H](NC(=O)c1[nH]cnc1C(=O)Nc1ccc(Cl)c(Cl)c1)C(C)C |
| 18.3 | 24.3 | COc1ccc(CNC(=O)c2[nH]cnc2C(=O)Nc2ccc(Cl)c(Cl)c2)cc1 |
| 5.9 | 8.8 | C[C@@H](NC(=O)c1[nH]cnc1C(=O)Nc1ccc(Cl)c(Cl)c1)c1ccccc1 |
| > 62.5 | > 62.5 | COC(=O)[C@@H](NC(=O)c1[nH]cnc1C(=O)Nc1ccc(Cl)c(Cl)c1)C(C)C |
| 2.7 | 4.7 | C[C@@H](NC(=O)c1[nH]cnc1C(=O)Nc1ccccc1)C(=O)OC(C)(C)C |
| 25.4 | 49.8 | CC(C)(C)OC(=O)CNC(=O)c1[nH]cnc1C(=O)Nc1ccc(Cl)c(Cl)c1 |
| 3.7 | 6.3 | CCOC(=O)c1ccc(NC(=O)c2[nH]cnc2C(=O)N[C@H](C)C(=O)OC(C)(C)C)cc1 |
| 38.9 | 379 | CCCN(CCC)C(=O)c1[nH]cnc1C(=O)Nc1ccc(Cl)c(Cl)c1 |
| 68.8 | 89.4 | C[C@H](c1ccccc1)N(C)C(=O)c1[nH]cnc1C(=O)Nc1ccc(Cl)c(Cl)c1 |
| 7.8 | 14.6 | CCCCCCNC(=O)c1[nH]cnc1C(=O)Nc1ccc(Cl)c(Cl)c1 |
| 3.3 | 6.6 | C[C@@H](NC(=O)c1[nH]cnc1C(=O)Nc1ccc(Cl)cc1)C(=O)OC(C)(C)C |
| 6.8 | 13.2 | COC(=O)[C@@H](NC(=O)c1[nH]cnc1C(=O)Nc1ccc(Cl)c(Cl)c1)c1ccccc1 |
| 13.2 | 17.7 | O=C(NCCc1ccccc1)c1nc[nH]c1C(=O)Nc1ccc(Cl)c(Cl)c1 |
| 2.4 | 4.9 | C[C@H](NC(=O)c1[nH]cnc1C(=O)Nc1ccc(Cl)c(Cl)c1)C(=O)OC(C)(C)C |
| 7.4 | 11.5 | O=C(NCc1ccccc1)c1nc[nH]c1C(=O)Nc1ccc(Cl)c(Cl)c1 |
| 12.3 | 33.1 | O=C(NC1CCCCC1)c1nc[nH]c1C(=O)Nc1ccc(Cl)c(Cl)c1 |
| 2.5 | 4.6 | C[C@@H](NC(=O)c1[nH]cnc1C(=O)Nc1ccc(Cl)c(Cl)c1)C(=O)OC(C)(C)C |
| 3.1 | 6 | COc1ccc(NC(=O)c2[nH]cnc2C(=O)N[C@H](C)C(=O)OC(C)(C)C)cc1 |
| 15.2 | 21.4 | Cc1ccc(CNC(=O)c2[nH]cnc2C(=O)Nc2ccc(Cl)c(Cl)c2)cc1 |
| 2.9 | 8.2 | C[C@@H](NC(=O)c1[nH]cnc1C(=O)Nc1cccc(Cl)c1)C(=O)OC(C)(C)C |
| 56 | 75.5 | C[C@@H](c1ccccc1)N(C)C(=O)c1[nH]cnc1C(=O)Nc1ccc(Cl)c(Cl)c1 |
